According to ChEMBL document CHEMBL5042469, “Unique Molecular Interaction with the Histone Deacetylase 6 Catalytic Tunnel: Crystallographic and Biological Characterization of a Model Chemotype” (J Med Chem, 2021):
The source made the active and inactive calls. No cut-off for these calls is given here.

Key:
[1] = target: T1, Protein deacetylase HDAC6 (Homo sapiens) (UniProt Q9UBN7); assay: Inhibition of HDAC6 in human MV4-11 cells assessed as increase in acetylation of alpha tubulin at 0.25 uM by Western blot analysis; assay type: cell-based
T1 sequence (whole entry): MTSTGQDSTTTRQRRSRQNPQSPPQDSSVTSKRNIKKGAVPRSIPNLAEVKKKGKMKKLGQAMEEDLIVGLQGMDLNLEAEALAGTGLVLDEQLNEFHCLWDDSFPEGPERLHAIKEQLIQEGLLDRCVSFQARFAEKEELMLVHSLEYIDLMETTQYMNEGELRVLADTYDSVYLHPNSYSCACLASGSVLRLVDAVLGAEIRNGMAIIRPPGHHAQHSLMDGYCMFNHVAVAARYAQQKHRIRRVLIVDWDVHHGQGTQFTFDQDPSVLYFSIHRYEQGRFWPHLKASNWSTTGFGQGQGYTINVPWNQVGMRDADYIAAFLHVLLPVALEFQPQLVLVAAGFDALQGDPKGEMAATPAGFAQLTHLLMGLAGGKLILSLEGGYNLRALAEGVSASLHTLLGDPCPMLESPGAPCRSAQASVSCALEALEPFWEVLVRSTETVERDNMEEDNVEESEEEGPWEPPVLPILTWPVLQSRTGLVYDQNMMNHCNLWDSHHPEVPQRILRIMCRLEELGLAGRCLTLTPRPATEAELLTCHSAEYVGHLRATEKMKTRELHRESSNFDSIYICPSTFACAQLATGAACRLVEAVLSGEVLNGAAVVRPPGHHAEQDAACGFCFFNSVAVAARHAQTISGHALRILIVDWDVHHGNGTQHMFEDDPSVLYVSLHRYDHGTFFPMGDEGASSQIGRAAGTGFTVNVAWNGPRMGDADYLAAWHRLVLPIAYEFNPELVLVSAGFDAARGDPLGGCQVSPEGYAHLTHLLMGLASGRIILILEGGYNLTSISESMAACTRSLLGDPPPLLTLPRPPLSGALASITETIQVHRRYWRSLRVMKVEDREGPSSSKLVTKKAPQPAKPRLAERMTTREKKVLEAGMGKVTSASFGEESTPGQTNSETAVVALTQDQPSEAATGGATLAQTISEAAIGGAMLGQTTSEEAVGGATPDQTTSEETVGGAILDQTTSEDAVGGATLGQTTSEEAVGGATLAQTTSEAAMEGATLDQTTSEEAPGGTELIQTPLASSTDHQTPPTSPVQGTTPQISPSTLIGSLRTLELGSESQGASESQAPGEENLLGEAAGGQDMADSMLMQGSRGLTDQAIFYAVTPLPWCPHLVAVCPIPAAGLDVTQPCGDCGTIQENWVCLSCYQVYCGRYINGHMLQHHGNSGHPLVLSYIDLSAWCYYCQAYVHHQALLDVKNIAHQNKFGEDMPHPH
Procedure, shortened: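 MV4-11 cells incubated with compound for 6 h (0.25–1 μM range), then lysed in RIPA buffer. Lysates were BCA-quantified and run on 4–20% SDS-PAGE, then transferred to nitrocellulose and blocked in 5% milk/PBST. Primary anti-acetyl-α-tubulin mouse monoclonal and HSC70 (1:1000) were applied overnight at 4 °C, followed by HRP anti-mouse (1:5000) and ECL detection.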

[2] = target: T1, Protein deacetylase HDAC6 (Homo sapiens); assay: Inhibition of HDAC6 in human HeLa cells assessed as acetylation of alpha tubulin accumulation at 0.1 uM by DAPI staining based immunofluorescent assay; assay type: cell-based
Procedure, shortened: (§1)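 HeLa cells plated to sub-confluency and treated after 24 h with compound at 0.1 or 2 μM for 6 h; DMSO served as vehicle control. Cells were fixed (4% formaldehyde), permeabilized (1% Triton X-100) and blocked in 5% BSA for 1 h at room temperature. Staining used anti-acetyl-α-tubulin (1:100) plus anti-acetyl-H3 Lys18 (1:50) with DAPI counterstain, then imaging and quantification. Values are the mean of duplicates.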

[3] = target: T1, Protein deacetylase HDAC6 (Homo sapiens); assay: Inhibition of HDAC6 in human HeLa cells assessed as acetylation of alpha tubulin accumulation at 2 uM by DAPI staining based immunofluorescent assay; assay type: cell-based; procedure, shortened: as §1
RPMI-8226 = assay: Anti-proliferative activity against human RPMI-8226 cells assessed as cell viability measured after 72 hrs by Cell-Titer assay; assay type: functional, cell-based; details: RPMI-8226, 72 h
Procedure, shortened: (§2)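 Cells in RPMI-1640 with 10% FBS (AML3 in IMDM with 10% FBS). Cells were plated in 96-well plates, and after 24 h compounds or vehicle (0.5% DMSO) were added. CellTiter-Blue was added after 72 h and fluorescence was read at 560/590 nm. IC50 was obtained by non-linear regression.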

MM1.S = assay: Anti-proliferative activity against human MM1.S cells assessed as cell viability measured after 72 hrs by Cell-Titer assay; assay type: functional, cell-based; procedure, shortened: as §2
U-87 MG = assay: Anti-proliferative activity against human U87G cells assessed as cell viability measured after 72 hrs by Cell-Titer assay; assay type: functional, cell-based, U-87MG ATCC
Procedure, shortened: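 U87G cells grown in EMEM with 10% FBS were plated in 96-well plates and dosed after 24 h, with 0.5% DMSO as vehicle. CellTiter-Blue read-out at 560/590 nm fluorescence after 72 h. IC50 by non-linear regression.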

MOLM-13 = assay: Anti-proliferative activity against human MOLM-13 cells assessed as cell viability measured after 72 hrs by Cell-Titer assay; assay type: functional, cell-based; details: MOLM-13, 72 h; procedure, shortened: as §2
MV4-11 = assay: Anti-proliferative activity against human MV4-11 cells assessed as cell viability measured after 72 hrs by Cell-Titer assay; assay type: functional, cell-based; details: MV4-11, 72 h
Procedure, shortened: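 MV4-11 cells grown in IMDM with 10% FBS were plated in 96-well plates. After 24 h, compounds or vehicle (0.5% DMSO) were added. After 72 h, CellTiter-Blue was added and fluorescence was read at 560/590 nm. IC50 came from non-linear regression.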

Jurkat = assay: Anti-proliferative activity against human Jurkat cells assessed as cell viability measured after 72 hrs by Cell-Titer assay; assay type: functional, cell-based; procedure, shortened: as §2
OCI-AML-3 = assay: Anti-proliferative activity against human AML-3 cells assessed as cell viability measured after 72 hrs by Cell-Titer assay; assay type: functional, cell-based; details: OCI-AML-3, 72 h; procedure, shortened: as §2
[4] = Anti-proliferative activity against human AR230 cells assessed as cell viability measured after 72 hrs by Cell-Titer assay; assay type: functional, cell-based
Procedure, shortened: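 AR230 cells were maintained in RPMI-1640 with 10% FBS, 2 mM L-glutamine and 1 μM imatinib. Cells were plated in 96-well plates and dosed after 24 h, with 0.5% DMSO as vehicle. CellTiter-Blue fluorescence was read at 560/590 nm after 72 h. IC50 by non-linear regression.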

BV-173 = assay: Anti-proliferative activity against human BV-173 cells assessed as cell viability measured after 72 hrs by Cell-Titer assay; assay type: functional, cell-based; details: BV-173, 72 h; procedure, shortened: as §2
HeLa = assay: Anti-proliferative activity against human HeLa cells assessed as cell viability measured after 72 hrs by Cell-Titer assay; assay type: functional, cell-based
Procedure, shortened: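 HeLa cells grown in DMEM with 10% FBS were plated in 96-well plates. After 24 h they were treated with compound or 0.5% DMSO vehicle. CellTiter-Blue was added at 72 h and read at 560/590 nm fluorescence. IC50 from non-linear regression.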

[5] = Anti-proliferative activity against human MRC9 cells assessed as cell viability measured after 72 hrs by Cell-Titer assay; assay type: functional, cell-based; details: MRC9, 72 h; procedure, shortened: as §2

Row | SMILES | Activity [1] | Activity [2] | Activity [3] | IC50 (RPMI-8226) [nM] | IC50 (MM1.S) [nM] | IC50 (U-87 MG) [nM] | IC50 (MOLM-13) [nM] | IC50 (MV4-11) [nM] | IC50 (Jurkat) [nM] | IC50 (OCI-AML-3) [nM] | IC50 [4] [nM] | IC50 (BV-173) [nM] | IC50 (HeLa) [nM] | IC50 [5] [nM]
1 | O=C(NO)c1ccc(CN(Cc2cccnc2)S(=O)(=O)c2cc(F)c(F)c(F)c2F)cc1 | Active | inactive | Active | 700 | 700 | 2000 | 2000 | 600 | 1900 | 3300 | 1500 | 1700 | 3500 | > 50000
2 | O=C(CCCCCCNC(=O)c1cnc(N(c2ccccc2)c2ccccc2Cl)nc1)NO [CITARINOSTAT] | Active | inactive | inactive | 6500 | 1600 | 9100 | 13500 | 1200 | 1200 | 7700 | 4300 | 900 | 7000 | 30400
